The array DNA melting data of Ke et al. (doi:10.1101/2024.01.08.574731)

Experiments:
[1] = melting temperature; fluorescence melt of hairpins on a sequencing array, two-state fit, raised by 9.35 °C to match UV melts; conditions: sodium 0.088 M
Outline: (§1)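 Bootstrapped two-state fits yielded melting temperature and folding enthalpy for library hairpins. Cy3 fluorescence, with annealed Cy3 and quencher oligos, was imaged on a sequenced MiSeq flow cell in 50 mM Na-HEPES pH 8.0, 25 mM NaCl in 2.5 °C steps up to 60 °C, and normalised to pre-quench Cy3 and to control constructs. Four replicates were combined by inverse variance, and fitted temperatures were raised by 9.35 °C to match UV melts.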

[2] = folding enthalpy; higher = less favourable; fluorescence melt of hairpins on a sequencing array, two-state fit; conditions: sodium 0.088 M
Outline: as §1

GCACCGCGAAAGCTCTGC (((..((....))..)))
Tm [1]: 27.4 °C | folding enthalpy [2]: -10.9 kcal/mol

GGGCTTTCGAAAGAACCC (((..(((....))))))
Tm [1]: 35.7 °C | folding enthalpy [2]: -40 kcal/mol

GATCTCACTAGAGATC ((((((....))))))
Tm [1]: 54.3 °C | folding enthalpy [2]: -40.9 kcal/mol

TTCGAGAAATCGAA (((((....)))))
Tm [1]: 37.9 °C | folding enthalpy [2]: -12.4 kcal/mol

GTCTACGAAAGTATGAC ((((((....))).)))
Tm [1]: 42.3 °C | folding enthalpy [2]: -23.8 kcal/mol

TTAACGAAAGTTAA (((((....)))))
Tm [1]: 41.1 °C | folding enthalpy [2]: -14 kcal/mol

CGTGCCGGAAACGGGACG (((.(((....))).)))
Tm [1]: 62.9 °C | folding enthalpy [2]: -37.6 kcal/mol

GACCATGGAAACATGGTC (((((((....)))))))
Tm [1]: 65.1 °C | folding enthalpy [2]: -43.1 kcal/mol

GGCTTCCGAAAGGAGCC (((.(((....))))))
Tm [1]: 60 °C | folding enthalpy [2]: -37.1 kcal/mol

GCTCGAACGAAAGTTAGC (((..(((....))))))
Tm [1]: 31.5 °C | folding enthalpy [2]: -12.1 kcal/mol

GTGAACGGAAACGTTCGC (.(((((....))))).)
Tm [1]: 56.9 °C | folding enthalpy [2]: -28.9 kcal/mol

GCATGCGAAAGCAACTGC ((((((....)))..)))
Tm [1]: 40.2 °C | folding enthalpy [2]: -14.2 kcal/mol

CGAGCCGGAAACGGTTCG (((.(((....))).)))
Tm [1]: 56 °C | folding enthalpy [2]: -40.1 kcal/mol

GGGGCTGGAAACGGCTCC ((.((.(....).)).))
Tm [1]: 48.6 °C | folding enthalpy [2]: -38.7 kcal/mol

GCTTTGGGAAACCAAGGC ((.((((....)))).))
Tm [1]: 47.8 °C | folding enthalpy [2]: -29.7 kcal/mol

GATCTTGCGAAGATC ((((((...))))))
Tm [1]: 42.8 °C | folding enthalpy [2]: -23.7 kcal/mol

GTGCTGAAAAGCAC (((((....)))))
Tm [1]: 66 °C | folding enthalpy [2]: -28.1 kcal/mol

GCACACGAAAGTGGTGC ((((((....))).)))
Tm [1]: 59.6 °C | folding enthalpy [2]: -33 kcal/mol

GATCAGTAATCTGATC ((((((....))))))
Tm [1]: 48.6 °C | folding enthalpy [2]: -36 kcal/mol

GACTGGGGAAACCCAGTC (((((((....)))))))
Tm [1]: 66.6 °C | folding enthalpy [2]: -40.3 kcal/mol

GCCTCGGGAAACTGAGGC (((((.(....).)))))
Tm [1]: 59.4 °C | folding enthalpy [2]: -37.1 kcal/mol

GCGAGGCATCGC ((((....))))
Tm [1]: 57.4 °C | folding enthalpy [2]: -26.3 kcal/mol

GCATGGCGAAAGCCTAGC ((..(((....)))..))
Tm [1]: 52.1 °C | folding enthalpy [2]: -17.9 kcal/mol

GATCGTGTGGACGATC ((((((....))))))
Tm [1]: 55.7 °C | folding enthalpy [2]: -38 kcal/mol

GCATGGCGAAAGCCACGC ((.((((....)))).))
Tm [1]: 60.9 °C | folding enthalpy [2]: -17.6 kcal/mol

GATCAGTTACCTGATC ((((((....))))))
Tm [1]: 50.9 °C | folding enthalpy [2]: -37 kcal/mol

GATCCGAGCCCGGATC ((((((....))))))
Tm [1]: 55.3 °C | folding enthalpy [2]: -35.6 kcal/mol

GATCCGTACACGGATC ((((((....))))))
Tm [1]: 61.2 °C | folding enthalpy [2]: -43.2 kcal/mol

GCGGAGCGAAAGCGTCGC (((..((....))..)))
Tm [1]: 67 °C | folding enthalpy [2]: -26.6 kcal/mol

GATCAACATCTTGATC ((((((....))))))
Tm [1]: 41.5 °C | folding enthalpy [2]: -28.1 kcal/mol

GTCAGCGAAAGCTTCGAC ((((((....)))..)))
Tm [1]: 32.3 °C | folding enthalpy [2]: -12 kcal/mol

GCGGCAACCGC ((((...))))
Tm [1]: 51.7 °C | folding enthalpy [2]: -23.4 kcal/mol

GCCCGGCGAAAGCCATGC ((..(((....)))..))
Tm [1]: 28.8 °C | folding enthalpy [2]: -8.55 kcal/mol

GATCCAGCGCTGGATC ((((((....))))))
Tm [1]: 60.1 °C | folding enthalpy [2]: -54.5 kcal/mol

GAGTCCCGAAAGGGCCTC (((.(((....))).)))
Tm [1]: 52.4 °C | folding enthalpy [2]: -26.6 kcal/mol

GACTAGGGAAACCTAGTC (((((((....)))))))
Tm [1]: 56.9 °C | folding enthalpy [2]: -42.5 kcal/mol

GATGCGGGAAACCGTGTC ((..(((....)))..))
Tm [1]: 43.7 °C | folding enthalpy [2]: -26.3 kcal/mol

GGCGACCGAAAGGTGCC (((.(((....))))))
Tm [1]: 63.5 °C | folding enthalpy [2]: -20.9 kcal/mol

GCGAGCCGAAAGGCCCGC (((.(((....))).)))
Tm [1]: 67.8 °C | folding enthalpy [2]: -26.1 kcal/mol

GATCTTCCTGAAGATC ((((((....))))))
Tm [1]: 51.2 °C | folding enthalpy [2]: -39.8 kcal/mol

GTAGACGAAAGTCATAC ((((((....))).)))
Tm [1]: 39.9 °C | folding enthalpy [2]: -12.8 kcal/mol

GATCCAACAATGGATC ((((((....))))))
Tm [1]: 47.1 °C | folding enthalpy [2]: -32.7 kcal/mol

GTCAGCGAAAGCTTAGAC ((((((....)))..)))
Tm [1]: 40 °C | folding enthalpy [2]: -15.3 kcal/mol

GCAGGGGCGAAAGCCTGC (((..(((....))))))
Tm [1]: 53.7 °C | folding enthalpy [2]: -17.6 kcal/mol

GTGTCGGGAAACCAACAC ((((.((....)).))))
Tm [1]: 42.9 °C | folding enthalpy [2]: -33.7 kcal/mol

GCGGTAATCCGC ((((....))))
Tm [1]: 56.2 °C | folding enthalpy [2]: -24.7 kcal/mol

GGCGAGGGAAACCTTGCC (((.(((....))).)))
Tm [1]: 58 °C | folding enthalpy [2]: -44.4 kcal/mol

GGTTACGGAAACGTAGCC ((.((((....)))).))
Tm [1]: 51.7 °C | folding enthalpy [2]: -28.6 kcal/mol

GGCGTCGAAAGACTGGCC ((((((....)))..)))
Tm [1]: 53.7 °C | folding enthalpy [2]: -34.6 kcal/mol

GCGACAGGAAACCATCGC ((((..(....)..))))
Tm [1]: 35.8 °C | folding enthalpy [2]: -17 kcal/mol

GCGTCTGGAAACAGACAC (.(((((....))))).)
Tm [1]: 42.7 °C | folding enthalpy [2]: -12.8 kcal/mol

GCTCCCACGAAAGTGAGC (((..(((....))))))
Tm [1]: 40.2 °C | folding enthalpy [2]: -17.1 kcal/mol

GAGGATGAAAATCCTC ((((((....))))))
Tm [1]: 54.7 °C | folding enthalpy [2]: -37 kcal/mol

GGATGCGAAAGCAATCC ((((((....))).)))
Tm [1]: 57.9 °C | folding enthalpy [2]: -27.8 kcal/mol

GCTAGGCGAAAGCCATGC ((..(((....)))..))
Tm [1]: 53.5 °C | folding enthalpy [2]: -17.7 kcal/mol

CATTGGAAACAATG (((((....)))))
Tm [1]: 42.3 °C | folding enthalpy [2]: -22.2 kcal/mol

GCGAACCGAAAGGTCGC (((.(((....))))))
Tm [1]: 67.5 °C | folding enthalpy [2]: -31.8 kcal/mol

GCTCCGGCGAAAGCCAGC (((..(((....))))))
Tm [1]: 32.6 °C | folding enthalpy [2]: -11.2 kcal/mol

GCGCAGCGAAAGCTCAGC ((..(((....)))..))
Tm [1]: 41 °C | folding enthalpy [2]: -7.58 kcal/mol

CGTCCGGAAACGGTACG ((((((....))).)))
Tm [1]: 48.1 °C | folding enthalpy [2]: -25.7 kcal/mol

GCTTTCGGAAACGAAAGC (((((((....)))))))
Tm [1]: 68 °C | folding enthalpy [2]: -43.1 kcal/mol

GGAGAGCGAAAGCTTCC (((.(((....))))))
Tm [1]: 44.5 °C | folding enthalpy [2]: -18.2 kcal/mol

GAGGCCGAAAGGCAGCTC ((((((....)))..)))
Tm [1]: 50.6 °C | folding enthalpy [2]: -13.7 kcal/mol

GCCCGGCGAAAGCCTAGC ((..(((....)))..))
Tm [1]: 27.2 °C | folding enthalpy [2]: -13.8 kcal/mol

GTGTGACGAAAGTCCAC (((.(((....))))))
Tm [1]: 52.3 °C | folding enthalpy [2]: -40.2 kcal/mol

GTTCCCGAAAGGGCGAAC ((((((....)))..)))
Tm [1]: 31.5 °C | folding enthalpy [2]: -9.4 kcal/mol

GCTCAGCGAAAGCTCTGC ((..(((....)))..))
Tm [1]: 28.8 °C | folding enthalpy [2]: -13.4 kcal/mol

GCTGCCGAAAGGCCAGC ((((((....))).)))
Tm [1]: 61.5 °C | folding enthalpy [2]: -24.4 kcal/mol

GCGGTCAACCGC ((((....))))
Tm [1]: 56 °C | folding enthalpy [2]: -28.6 kcal/mol

GAATGCGGAAACGCATCC (.(((((....))))).)
Tm [1]: 42.5 °C | folding enthalpy [2]: -11.6 kcal/mol

GATCGCCCTCGCGATC ((((((....))))))
Tm [1]: 67.5 °C | folding enthalpy [2]: -27.9 kcal/mol

GCATGCGGAAACACACGC ((.((.(....).)).))
Tm [1]: 30.4 °C | folding enthalpy [2]: -10.2 kcal/mol

GAAGCCCGAAAGGGTTC (((.(((....))))))
Tm [1]: 47.7 °C | folding enthalpy [2]: -16 kcal/mol

GTTAGCGAAAGCTAAC ((((((....))))))
Tm [1]: 66.4 °C | folding enthalpy [2]: -28.2 kcal/mol

GCAGCGCGAAAGCGGCGC ((..(((....)))..))
Tm [1]: 67.5 °C | folding enthalpy [2]: -21.6 kcal/mol

GCTCTGCGAAAGCCGAGC ((((.((....)).))))
Tm [1]: 60.1 °C | folding enthalpy [2]: -25.2 kcal/mol

GGCTACGAAAGTATGCC ((((((....))).)))
Tm [1]: 54.6 °C | folding enthalpy [2]: -37.8 kcal/mol

GTCGTGGGAAACCATGAC (((.(((....))).)))
Tm [1]: 52.5 °C | folding enthalpy [2]: -45.9 kcal/mol

GATCAATCCTTTGATC ((((((....))))))
Tm [1]: 48.6 °C | folding enthalpy [2]: -39.3 kcal/mol

GATCTCATTGAGATC ((((((...))))))
Tm [1]: 54.2 °C | folding enthalpy [2]: -34.9 kcal/mol

GCTGCCGGAAACGACAGC ((((.((....)).))))
Tm [1]: 55.2 °C | folding enthalpy [2]: -45.7 kcal/mol

GTCGTAGGAAACTGTGAC (((..((....))..)))
Tm [1]: 30.8 °C | folding enthalpy [2]: -16.6 kcal/mol

GATGACGAAAGTCTTATC ((((((....)))..)))
Tm [1]: 25.5 °C | folding enthalpy [2]: -12.4 kcal/mol

GAGGTCGGAAACGGTCTC (((..((....))..)))
Tm [1]: 39.6 °C | folding enthalpy [2]: -23.4 kcal/mol

GATCTAACGTTAGATC ((((((....))))))
Tm [1]: 48.3 °C | folding enthalpy [2]: -47 kcal/mol

GAATGCGAAAGCAAATTC ((((((....)))..)))
Tm [1]: 33.6 °C | folding enthalpy [2]: -18.9 kcal/mol

GATCCATAGGTGGATC ((((((....))))))
Tm [1]: 52 °C | folding enthalpy [2]: -36 kcal/mol

GCACTGCGAAAGCCGCGC ((.(.((....)).).))
Tm [1]: 45.4 °C | folding enthalpy [2]: -21 kcal/mol

GGTGGCGCGAAAGCGACC (((..(((....))))))
Tm [1]: 52.8 °C | folding enthalpy [2]: -9.77 kcal/mol

GTGCAGCGAAAGCTCAC (((.(((....))))))
Tm [1]: 50.8 °C | folding enthalpy [2]: -27 kcal/mol

GATCCTAAGAAGGATC ((((((....))))))
Tm [1]: 48 °C | folding enthalpy [2]: -35.3 kcal/mol

GTTGGGGGAAACTCCGAC ((.((.(....).)).))
Tm [1]: 41.6 °C | folding enthalpy [2]: -25.9 kcal/mol

GCGCCAGGAAACCGGCGC (((((.(....).)))))
Tm [1]: 69.1 °C | folding enthalpy [2]: -22.8 kcal/mol
